One compound from ChEMBL document CHEMBL3414472, “Synthesis, SAR, and series evolution of novel oxadiazole-containing 5-lipoxygenase activating protein inhibitors: discovery of 2-[4-(3-{(r)-1-[4-(2-amino-pyrimidin-5-yl)-phenyl]-1-cyclopropyl-ethyl}-[1,2,4]oxadiazol-5-yl)-pyrazol-1-yl]-N,N-dimethyl-acetamide (BI 665915)” (J Med Chem, 2015) can be followed below.

Data set [1] can be described thus: Permeability across apical to basolateral side in human Caco2 cells measured up to 2 hrs by LC/MS/MS analysis. The format is ADME, cell-based. Conditions: Caco-2, read-out: permeability. An outline of the steps:
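Caco-2 cells seeded at 1-2 x 10^5 cells/cm2 on 0.4 µm PET filter inserts, cultured 10 to 25 days. Compound in HTP-4 buffer applied to apical donor side; donor sampled at start and end, receiver sampled over up to 2 h; quantified by LC/MS/MS. Duplicate 6-timepoint (0 to 2 h).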
(In general: Passage across Caco-2 layers is used to estimate intestinal permeability.)

Data set [2] concerns the target CYP3A4 (Homo sapiens, UniProt P08684). In words: Induction of CYP3A4 in human hepatocytes using midazolam as substrate assessed as formation of 1'-hydroxymidazolam up to 30 uM preincubated for 48 hrs followed by substrate addition measured up to 120 mins relative to control. It counts as ADME, cell-based, Hepatocyte. Conditions: probe midazolam, read-out: FC. An outline of the steps: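 Freshly plated, sandwich-cultured, single-donor human hepatocytes were exposed to compound or rifampicin (25 µM) for 48 h, with medium and dosing agent renewed every 24 h. The linear slope of 1'-hydroxymidazolam formation over time (to 120 min) was determined. Fold induction is the compound slope divided by the solvent control slope.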

The subject of data set [3] is Canis familiaris. In words: Clearance in dog at 1 mg/kg, iv and 10 mg/kg, po relative to hepatic blood flow. Conditions: in vivo. The format is ADME, organism-based, Canis lupus familiaris, Liver. An outline of the steps:
(§1)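 iv 1 mg/kg in 70 % PEG; po 10 mg/kg as suspension in 0.5 % methyl cellulose/0.015 % Tween. Blood sampled at 11 timepoints (0, 5, 15, 30 min, 1, 2, 4, 6, 8, 12, 24 h) per dose; mean of n = 3. Clearance expressed as percent of hepatic blood flow.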

A short description of data set [4]: Volume of distribution at steady state in dog at 1 mg/kg, iv and 10 mg/kg, po. The format is ADME, organism-based, Canis lupus familiaris. Conditions: in vivo, read-out: Vdss. An outline of the steps: as §1
The test system of data set [5] is Cynomolgus monkey. The experiment in a line: Clearance in cynomolgus monkey at 1 mg/kg, iv and 10 mg/kg, po relative to hepatic blood flow. The format is ADME, organism-based, Macaca fascicularis, Liver. To be noted: in vivo. An outline of the steps: as §1
A short description of data set [6]: Mean residence time in cynomolgus monkey at 1 mg/kg, iv. The format is ADME, organism-based, Macaca fascicularis. Also on record: dose 1 mg/kg, route intravenous. Conditions: in vivo. An outline of the steps: as §1
Data set [7] in a line: Plasma concentration in C57BL/6 mouse at 3 mg/kg, po after 2 hrs. The format is ADME, organism-based. More on the design: dose 3 mg/kg, route oral.
A short description of data set [8]: Plasma concentration in C57BL/6 mouse at 10 mg/kg, po after 2 hrs. It counts as ADME, organism-based. Also on record: dose 10 mg/kg, route oral.
In data set [9] the test system is Mus musculus. In words: In vivo inhibition of FLAP in po dosed C57BL/6 mouse assessed as reduction of LTB4 production in calcimycin-stimulated whole blood after 2 hrs by ELISA. It counts as functional, organism-based. Background: ELISA stands for enzyme-linked immunosorbent assay.
A short description of data set [10]: Aqueous equilibrium solubility of the compound in crystalline form in citric acid/disodium phosphate buffer at pH 6.8 after 24 hrs of rotation by HPLC analysis. The format is physicochemical. An outline of the steps: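 Saturated solution of crystalline material in citric acid/disodium phosphate buffer pH 6.8 rotated 24 h; after centrifugation and filtration, dissolved concentration measured by HPLC.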

The target of data set [11] is hERG (KCNH2) (Homo sapiens, UniProt Q12809). The experiment in a line: Inhibition of human ERG expressed in HEK293 cells assessed as change in tail current at 11 uM by manual patch clamp assay relative to control. To be noted: HEK293 cells that express hERG. The format is cell-based. An outline of the steps:
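Whole-cell manual patch clamp on HEK293 cells stably expressing human ERG, at room temperature (20-22 °C) in a perfusion chamber. Change in hERG tail current amplitude during the hyperpolarizing step measured with escalating compound concentrations.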
On the technique in general: Patch clamp records ionic current or voltage across a cell membrane.

In data set [12] the target is T1, Polyunsaturated fatty acid 5-lipoxygenase (Homo sapiens) (UniProt P09917).
T1 sequence (whole entry): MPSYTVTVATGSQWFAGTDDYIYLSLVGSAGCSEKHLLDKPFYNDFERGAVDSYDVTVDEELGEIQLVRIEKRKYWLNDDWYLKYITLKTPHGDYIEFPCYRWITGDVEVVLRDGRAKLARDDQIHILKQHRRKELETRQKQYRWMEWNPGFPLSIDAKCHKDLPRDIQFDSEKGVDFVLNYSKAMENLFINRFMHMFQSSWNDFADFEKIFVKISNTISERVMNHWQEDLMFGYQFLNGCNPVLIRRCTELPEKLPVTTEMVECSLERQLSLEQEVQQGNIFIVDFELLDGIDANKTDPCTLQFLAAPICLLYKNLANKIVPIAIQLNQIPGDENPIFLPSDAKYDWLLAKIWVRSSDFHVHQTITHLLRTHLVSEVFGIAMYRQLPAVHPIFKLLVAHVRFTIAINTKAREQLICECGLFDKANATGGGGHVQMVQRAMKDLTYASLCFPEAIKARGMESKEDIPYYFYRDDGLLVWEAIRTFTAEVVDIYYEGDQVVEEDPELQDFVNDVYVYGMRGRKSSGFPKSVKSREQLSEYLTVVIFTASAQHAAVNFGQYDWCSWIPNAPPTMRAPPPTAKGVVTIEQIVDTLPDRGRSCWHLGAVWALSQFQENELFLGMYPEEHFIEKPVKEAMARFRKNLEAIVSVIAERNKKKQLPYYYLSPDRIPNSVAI
The experiment in a line: Inhibition of 5-LO (unknown origin) at 10 uM relative to control.

Data set [13] deals with T2, Cytosolic phospholipase A2 (Homo sapiens) (UniProt P47712).
T2 sequence (whole entry): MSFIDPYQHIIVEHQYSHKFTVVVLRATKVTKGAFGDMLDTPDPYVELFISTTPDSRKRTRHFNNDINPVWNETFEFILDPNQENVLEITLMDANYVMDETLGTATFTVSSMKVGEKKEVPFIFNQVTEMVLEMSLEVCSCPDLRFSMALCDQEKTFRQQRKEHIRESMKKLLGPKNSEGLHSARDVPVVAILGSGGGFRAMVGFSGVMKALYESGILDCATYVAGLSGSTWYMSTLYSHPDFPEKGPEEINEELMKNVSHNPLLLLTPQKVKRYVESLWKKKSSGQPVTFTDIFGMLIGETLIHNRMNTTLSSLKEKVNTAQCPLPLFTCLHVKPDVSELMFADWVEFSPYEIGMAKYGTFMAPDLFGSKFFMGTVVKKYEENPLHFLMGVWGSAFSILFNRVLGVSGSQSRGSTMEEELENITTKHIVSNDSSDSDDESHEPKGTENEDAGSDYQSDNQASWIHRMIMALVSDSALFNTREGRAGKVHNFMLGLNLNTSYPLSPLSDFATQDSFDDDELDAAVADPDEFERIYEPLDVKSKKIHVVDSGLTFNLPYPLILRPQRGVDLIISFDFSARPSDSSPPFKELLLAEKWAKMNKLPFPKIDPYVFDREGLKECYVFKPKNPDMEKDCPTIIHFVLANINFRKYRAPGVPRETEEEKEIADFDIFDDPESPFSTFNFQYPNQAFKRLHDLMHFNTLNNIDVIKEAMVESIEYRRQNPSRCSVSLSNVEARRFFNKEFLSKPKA
In words: Inhibition of phospholipase A2 (unknown origin) at 10 uM relative to control.

≈ marks a conversion by molar mass, not a printed value. Bounds are passed on as bounds.

Sequence of CYP3A4 (P08684 whole entry): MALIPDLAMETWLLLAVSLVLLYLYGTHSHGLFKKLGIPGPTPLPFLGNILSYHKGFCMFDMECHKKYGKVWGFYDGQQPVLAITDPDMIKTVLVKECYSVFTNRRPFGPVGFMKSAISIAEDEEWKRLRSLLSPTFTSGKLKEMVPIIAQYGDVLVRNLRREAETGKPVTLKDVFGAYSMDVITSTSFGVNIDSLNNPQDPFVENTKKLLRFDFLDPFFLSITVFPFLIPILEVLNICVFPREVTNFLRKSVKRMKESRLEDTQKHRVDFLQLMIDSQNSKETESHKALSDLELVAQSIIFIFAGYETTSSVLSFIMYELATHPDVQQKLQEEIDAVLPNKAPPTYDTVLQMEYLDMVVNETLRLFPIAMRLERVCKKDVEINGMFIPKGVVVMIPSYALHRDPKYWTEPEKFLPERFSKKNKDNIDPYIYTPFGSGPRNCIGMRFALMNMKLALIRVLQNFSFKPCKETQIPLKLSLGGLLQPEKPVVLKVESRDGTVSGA
Sequence of hERG (KCNH2) (Q12809 whole entry, the tested form may be a part): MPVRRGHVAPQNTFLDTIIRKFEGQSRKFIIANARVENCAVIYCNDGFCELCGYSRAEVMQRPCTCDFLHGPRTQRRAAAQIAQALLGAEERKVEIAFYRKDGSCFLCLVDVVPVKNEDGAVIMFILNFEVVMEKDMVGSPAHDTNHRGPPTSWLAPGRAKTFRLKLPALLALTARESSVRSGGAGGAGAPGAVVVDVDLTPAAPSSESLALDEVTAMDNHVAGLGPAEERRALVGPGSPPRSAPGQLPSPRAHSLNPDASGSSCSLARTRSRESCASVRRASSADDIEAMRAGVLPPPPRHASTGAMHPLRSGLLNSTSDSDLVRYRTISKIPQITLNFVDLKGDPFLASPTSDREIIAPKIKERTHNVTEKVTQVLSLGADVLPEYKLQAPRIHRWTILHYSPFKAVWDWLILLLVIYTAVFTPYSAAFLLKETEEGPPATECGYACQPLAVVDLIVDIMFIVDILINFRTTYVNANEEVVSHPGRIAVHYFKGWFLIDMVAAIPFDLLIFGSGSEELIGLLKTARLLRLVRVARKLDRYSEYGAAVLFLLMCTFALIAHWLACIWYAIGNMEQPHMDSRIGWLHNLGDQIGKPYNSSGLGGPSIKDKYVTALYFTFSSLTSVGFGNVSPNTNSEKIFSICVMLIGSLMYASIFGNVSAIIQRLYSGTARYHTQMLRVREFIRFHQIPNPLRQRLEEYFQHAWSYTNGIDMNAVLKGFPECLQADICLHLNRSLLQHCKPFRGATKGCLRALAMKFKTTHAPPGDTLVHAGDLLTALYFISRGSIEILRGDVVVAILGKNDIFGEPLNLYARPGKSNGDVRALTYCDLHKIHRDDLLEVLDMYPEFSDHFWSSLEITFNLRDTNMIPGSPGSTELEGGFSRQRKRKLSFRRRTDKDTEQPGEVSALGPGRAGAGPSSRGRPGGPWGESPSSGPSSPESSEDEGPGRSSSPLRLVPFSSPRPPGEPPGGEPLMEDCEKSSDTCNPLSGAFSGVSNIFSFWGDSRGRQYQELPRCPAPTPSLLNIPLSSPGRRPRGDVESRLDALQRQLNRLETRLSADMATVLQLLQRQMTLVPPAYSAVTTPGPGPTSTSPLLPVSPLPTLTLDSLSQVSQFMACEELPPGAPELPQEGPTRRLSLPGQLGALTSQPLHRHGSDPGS

Take `CN(C)C(=O)Cn1cc(-c2nc([C@@](C)(c3ccc(-c4cnc(N)nc4)cc3)C3CC3)no2)cn1` [BI 665915]: in [1], the Papp A→B at 2 h was 340 nm/s. Besides, the fold induction at 2 h in data set [2] came out at 2. Besides, the CL in data set [3] stood at 2.8%; in data set [5], 3.6%. In addition, the Vd in data set [4] came to 1.2 L/kg. The MRT in [6] was 4.8 h. In addition, the values for the concentration at 2 h in data set [7] and in data set [8] were 3.7 µM and 14.8 µM, respectively. Besides, the inhibition entry in [9] is “Dose-dependent effect”; in data set [12], < 50%; in data set [13], < 50%. The solubility (thermodynamic) at 24 h in [10] came to 0.048 mg/mL (≈ 105 µM). Moreover, the inhibition at 11 µM in [11] is 11%.

For orientation: MRT means a mean duration of stay, worked out from the concentration-time curve. One may read the inhibition as the relative decrease from the control value, in per cent. By solubility (thermodynamic) is commonly meant the concentration in solution at equilibrium with solid.
